Measured values published in ChEMBL document CHEMBL3745600, “2-Amino-thiophene derivatives present antileishmanial activity mediated by apoptosis and immunomodulation in vitro” (Eur J Med Chem, 2015).
pEC50, pIC50: −log10 of the molar value. The source made the active and inactive calls. No cut-off for these calls is given here.

Experiments:
[1] = Selectivity index, ratio of HC50 for human RBC to IC50 for axenic amastigotes of Leishmania amazonensis IFLA/BR/67/PH8
In short: (§1)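 Promastigote values came from haemocytometer counts after 72 h at 25°C. Axenic amastigote values came from MTT readings after 24 h at 32°C, using amastigotes differentiated at pH 4.6. All 50% values were obtained by probit regression.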

Leishmania amazonensis [2] = experiment: Antileishmanial activity against promastigotes of Leishmania amazonensis IFLA/BR/67/PH8 assessed as induction of necrosis using Annexin-V-FITC/PI staining at 4 times IC50 after 4 hrs by flow cytometry (reference value: 2.6%); assay type: functional
Leishmania amazonensis [3] = experiment: Antileishmanial activity against promastigotes of Leishmania amazonensis IFLA/BR/67/PH8 assessed as induction of early apoptosis using Annexin-V staining at 4 times IC50 after 4 hrs by flow cytometry (reference value: 8.3%); assay type: functional
[4] = Selectivity index, ratio of CC50 for Swiss mouse peritoneal macrophages to EC50 for axenic amastigotes of Leishmania amazonensis IFLA/BR/67/PH8; in short: as §1
[5] = Selectivity index, ratio of HC50 for human RBC to IC50 for promastigotes of Leishmania amazonensis IFLA/BR/67/PH8; in short: as §1
[6] = test system: Peritoneal macrophage cell; experiment: Immunomodulatory activity in Swiss mouse peritoneal macrophages infected with promastigotes form of Leishmania amazonensis IFLA/BR/67/PH8 assessed as increase of IL-12 production at 6.25 to 25 uM after 72 hrs by sandwich ELISA; assay type: functional, cell-based
In short: (§2)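 Supernatants came from infected macrophages treated for 72 h at 37°C, 5% CO₂. TNF-α, IL-12 and IL-10 were measured by sandwich ELISA at 450 nm against murine recombinant cytokine standards. NO was estimated as nitrite by the Griess reaction at 540 nm against a sodium nitrite standard. LPS (10 mg/L) served as positive control. Three experiments were run in triplicate.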

Leishmania amazonensis [7] = experiment: Antileishmanial activity against axenic amastigotes of Leishmania amazonensis IFLA/BR/67/PH8 infected in Swiss mouse peritoneal macrophages assessed as reduction of survival rate after 72 hrs by light microscopy analysis; assay type: functional, organism-based
In short: (§3)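 Peritoneal macrophages were plated on glass coverslips at 1 x 10^6 cells/mL in supplemented RPMI 1640 and allowed to adhere for 2 h at 34°C, 5% CO₂. They were infected for 3 h with stationary-phase promastigotes at 10 parasites per macrophage, washed with PBS, then exposed to compound for 24 or 72 h. Coverslips were fixed and Panoptic-stained, and 300 macrophages per coverslip were counted by light microscopy. EC50 was derived by probit regression.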

[8] = Selectivity index, ratio of CC50 for Swiss mouse peritoneal macrophages to IC50 for promastigotes of Leishmania amazonensis IFLA/BR/67/PH8; assay type: functional; in short: as §1
[9] = test system: Peritoneal macrophage cell; experiment: Immunomodulatory activity in Swiss mouse peritoneal macrophages infected with promastigotes form of Leishmania amazonensis IFLA/BR/67/PH8 assessed as increase of IL-10 production at 6.25 to 25 uM after 72 hrs by sandwich ELISA; assay type: functional, cell-based; in short: as §2
Leishmania amazonensis [10] = experiment: Antileishmanial activity against promastigotes of Leishmania amazonensis IFLA/BR/67/PH8 assessed as induction of early apoptosis using Annexin-V staining at 2 times IC50 after 4 hrs by flow cytometry (reference value: 8.3%); assay type: functional
Leishmania amazonensis [11] = experiment: Antileishmanial activity against promastigotes of Leishmania amazonensis IFLA/BR/67/PH8 assessed as induction of early apoptosis using Annexin-V staining at IC50 after 4 hrs by flow cytometry (reference value: 8.3%); assay type: functional
[12] = test system: Peritoneal macrophage cell; experiment: Immunomodulatory activity in Swiss mouse peritoneal macrophages infected with promastigotes form of Leishmania amazonensis IFLA/BR/67/PH8 assessed as increase of TNFalpha production at 6.25 to 25 uM after 72 hrs by sandwich ELISA; assay type: functional, cell-based; in short: as §2
Leishmania amazonensis [13] = experiment: Antileishmanial activity against axenic amastigotes of Leishmania amazonensis IFLA/BR/67/PH8 infected in Swiss mouse peritoneal macrophages assessed as reduction of survival rate after 24 hrs by light microscopy analysis; assay type: functional, organism-based; in short: as §3
Leishmania amazonensis [14] = experiment: Antileishmanial activity against promastigotes of Leishmania amazonensis IFLA/BR/67/PH8 assessed as induction of necrosis using Annexin-V-FITC/PI staining at 2 times IC50 after 4 hrs by flow cytometry (reference value: 2.6%); assay type: functional
Leishmania amazonensis [15] = experiment: Antileishmanial activity against promastigotes of Leishmania amazonensis IFLA/BR/67/PH8 assessed as viable cells using Annexin-V staining at 4 times IC50 after 4 hrs by flow cytometry (reference value: 77%); assay type: functional
Leishmania amazonensis [16] = experiment: Antileishmanial activity against promastigotes of Leishmania amazonensis IFLA/BR/67/PH8 assessed as induction of DNA fragmentation at 1 to 4 times IC50 after 24 hrs by agarose gel electrophoresis; assay type: functional, organism-based
In short: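 Genomic DNA was extracted with phenol/chloroform and run on agarose with GelRed (1:500) for 1 h at […]. Fragmentation was viewed under UV as a qualitative read-out.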

[17] = Ratio of compound HC50 to meglumine antimoniate HC50 for human RBC; assay type: ADME, cell-based; conditions: erythrocyte
Leishmania amazonensis [18] = experiment: Antileishmanial activity against promastigotes of Leishmania amazonensis IFLA/BR/67/PH8 after 72 hrs by Neubauer haemocytometer counting; conditions: IFLA/BR/67/PH8, 72 h
Leishmania amazonensis [19] = experiment: Antileishmanial activity against axenic amastigotes of Leishmania amazonensis IFLA/BR/67/PH8 after 24 hrs by MTT assay; conditions: IFLA/BR/67/PH8, 24 h
[20] = Ratio of compound CC50 to meglumine antimoniate CC50 for Swiss mouse peritoneal macrophages; assay type: ADME, cell-based, Peritoneal macrophage cell
Leishmania amazonensis [21] = experiment: Antileishmanial activity against promastigotes of Leishmania amazonensis IFLA/BR/67/PH8 assessed as induction of late apoptosis using Annexin-V/PI staining at IC50 after 4 hrs by flow cytometry (reference value: 12.05%); assay type: functional
Leishmania amazonensis [22] = experiment: Antileishmanial activity against promastigotes of Leishmania amazonensis IFLA/BR/67/PH8 assessed as induction of late apoptosis using Annexin-V/PI staining at 2 times IC50 after 4 hrs by flow cytometry (reference value: 12.05%); assay type: functional
Leishmania amazonensis [23] = experiment: Antileishmanial activity against promastigotes of Leishmania amazonensis IFLA/BR/67/PH8 assessed as viable cells using Annexin-V staining at IC50 after 4 hrs by flow cytometry (reference value: 77%); assay type: functional
[24] = Toxicity in human RBC assessed as induction of hemolytic activity after 1 hr by spectrometer analysis; assay type: cell-based, Erythrocyte; conditions: red blood cells (RBC)
In short: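 A 5% suspension of human erythrocytes in PBS was mixed 4:1 with serial compound dilutions and incubated 1 h at 37°C. The reaction was stopped with PBS (pH 7.2) and spun 10 min at 1000 x g, and supernatant absorbance was read at 540 nm. Haemolysis was expressed relative to a drug-free blank and to water-induced total lysis. HC50 was obtained by probit regression.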

[25] = Cytotoxicity against Swiss mouse peritoneal macrophages after 24 hrs by MTT assay; assay type: cell-based, Peritoneal macrophage cell
In short: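 Macrophages were collected from Swiss mice 5 days after thioglycollate (3%) elicitation. About 1 x 10^6 cells per well were incubated in RPMI 1640 with 10% heat-inactivated FBS and compound for 24 h at 37°C, 5% CO₂. MTT was added for 4 h, followed by 10% SDS, and absorbance was read at 540 nm. CC50 was obtained by probit regression.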

Leishmania amazonensis [26] = experiment: Antileishmanial activity against promastigotes of Leishmania amazonensis IFLA/BR/67/PH8 assessed as induction of late apoptosis using Annexin-V/PI staining at 4 times IC50 after 4 hrs by flow cytometry (reference value: 12.05%); assay type: functional
Leishmania amazonensis [27] = experiment: Antileishmanial activity against promastigotes of Leishmania amazonensis IFLA/BR/67/PH8 assessed as induction of necrosis using Annexin-V-FITC/PI staining at IC50 after 4 hrs by flow cytometry (reference value: 2.6%); assay type: functional

N#Cc1c(/N=C/c2cc3cc(Br)ccc3[nH]2)sc2c1CCCC2
Selectivity Index [1]: > 43.2 | Activity (Leishmania amazonensis [2]): 51.9% | Activity (Leishmania amazonensis [3]): 5.03% | Ratio CC50/EC50 [4]: 6.12 | Selectivity Index [5]: > 237 | Activity [6]: Active | Activity (Leishmania amazonensis [7]): Dose-dependent effect | Ratio CC50/IC50 [8]: 33.6 | Activity [9]: inactive | Activity (Leishmania amazonensis [10]): 5.2% | Activity (Leishmania amazonensis [11]): 7.1% | Activity [12]: Active | Activity (Leishmania amazonensis [13]): Dose-dependent effect | Activity (Leishmania amazonensis [14]): 21.7% | Activity (Leishmania amazonensis [15]): 15.8% | Activity (Leishmania amazonensis [16]): Active | Ratio [17]: > 14800 | pIC50 (Leishmania amazonensis [18]): 5.47 | pEC50 (Leishmania amazonensis [19]): 4.73 | selectivity ratio [20]: 840 | Activity (Leishmania amazonensis [21]): 12.5% | Activity (Leishmania amazonensis [22]): 28.5% | Activity (Leishmania amazonensis [23]): 76.7% | HC50 at 1 h [24]: > 800 µM | CC50 at 24 h [25]: 113 µM | Activity (Leishmania amazonensis [26]): 27.2% | Activity (Leishmania amazonensis [27]): 3.5%
